Measured values pooled from the literature.
Each line is one published result; the experiments were not run side by side.
MDH2: Malate dehydrogenase, mitochondrial (MDH2, Sus scrofa, UniProt P00346)

Structure (SMILES) | target | test | conditions | measurement | result
COc1ccc(S(=O)(=O)Nc2ccc3oc(-c4ccc(NS(=O)(=O)c5cc(Br)ccc5OC)cc4)nc3c2)cc1 | MDH2 | enzyme activity, inhibitor |  | IC50 | > 62.5 µM
Cc1cc2nc3c(=O)[nH]c(=O)nc-3n(C[C@H](O)[C@H](O)[C@H](O)COP(=O)(O)OP(=O)(O)OC[C@H]3O[C@@H](n4cnc5c(N)ncnc54)[C@H](O)[C@@H]3O)c2cc1C | Ataxin-2 (Homo sapiens, UniProt Q99700) | binding | lysate | Kd | 0.022 µM
CC(C)C[C@H](NC(=O)[C@@H](N)CCCNC(=N)N)C(=O)N[C@@H](Cc1ccc(O)cc1)C(=O)N[C@@H](Cc1ccc(O)cc1)C(=O)N[C@@H](Cc1ccccc1)C(=O)N[C@@H](Cc1c[nH]c2ccccc12)C(=O)N[C@@H](CC(=O)O)C(=O)O | DNA dC->dU-editing enzyme APOBEC-3G (APOBEC3G, Homo sapiens, UniProt Q9HC16) | enzyme activity, inhibitor |  | Ki | ~0.65 µM
O=C(/C=C/c1ccc(-n2ccnc2)cc1)N1CCN(C(=O)c2ccco2)CC1 | Protein ENL, YEATS (MLLT1, Homo sapiens, UniProt Q03111) | binding, BLI |  | Kd | 14 µM
CC(O)CN1CCC(CC[S+]([O-])C(c2ccc(F)cc2)c2ccc(F)cc2)CC1 (stereo not drawn) | Transporter (Slc6a2, Rattus norvegicus, UniProt Q63380) | ligand displacement, radioligand |  | Ki | > 100 µM
O=S(=O)(Nc1ccc(-c2nc3cc(NS(=O)(=O)c4cccc5ccccc45)ccc3o2)cc1)c1cccc2ccccc12 | MDH2 | enzyme activity, inhibitor |  | IC50 | > 62.5 µM
CCCCCCCCCCCCCCCC(=O)OC[C@H](COP(=O)(O)OC1[C@H](O)[C@H](O)C(OP(=O)(O)O)[C@H](O)[C@H]1O)OC(=O)CCCCCCCCCCCCCCC (stereo partly drawn) | Proto-oncogene tyrosine-protein kinase Src (SRC, Homo sapiens, UniProt P12931) | binding, fluorescence |  | Kd | 25.7 µM
Cc1ncsc1-c1ccc(CNC(=O)[C@@H]2C[C@@H](O)CN2C(=O)[C@@H](NC(=O)CCCCCCCCCC(=O)N2CCN(CC[C@H](NC(=O)C3(N)CCN(c4ncnc5[nH]ccc45)CC3)c3ccc(Cl)cc3)CC2)C(C)(C)C)cc1 | RAC-alpha serine/threonine-protein kinase (AKT1, Homo sapiens, UniProt P31749) | binding, competition with immobilised ligand |  | Kd | 0.01 µM
CCCN1CCN(c2ccc(-c3cncc(Cl)c3N3CCC4(CCNC4=O)CC3)cc2)CC1 | Cyclin-dependent kinase 1 (CDK1, Homo sapiens, UniProt P06493) | cell-free assay | lysate | Kd | 18.9 µM
CCCCCCCCNc1cc(=O)[nH]c(=O)[nH]1 | G-protein coupled receptor 84 (Gpr84, Mus musculus, UniProt Q8CIM5) | cAMP, agonist |  | EC50 | 0.066 µM
Cc1cnc(-c2ccc(-c3ccc(NC(=O)Nc4c(F)cc(F)cc4F)cc3F)c3c2C(=O)NC3)[nH]1 | NT-3 growth factor receptor (NTRK3, Homo sapiens, UniProt Q16288) | binding, competition with immobilised ligand |  | Kd | 0.0009 µM
O=C(Nc1ccc(Sc2nc3ccccc3s2)c(Cl)c1)c1cccc(Br)c1O | MDH2 | enzyme activity, inhibitor |  | IC50 | > 62.5 µM
CNC(=O)c1cc2c(Oc3ccc(NC(=O)C4(C(=O)Nc5ccc(F)cc5)CC4)cc3)ccnc2cc1OC | Ephrin type-A receptor 2 (EPHA2, Homo sapiens, UniProt P29317) | enzyme activity, inhibitor, radiometric |  | IC50 | 0.054 µM
CC(C)(C)n1nc(-c2cnc3cc(OC4CC4)ccc3c2)c(C(N)=O)c1N | Calcium/calmodulin-dependent protein kinase kinase 2 (CAMKK2, Homo sapiens, UniProt Q96RR4) | cell-free assay |  | IC50 | > 10 µM
CC(=O)N[C@@H](CCCNC(=N)N)C(=O)NCCOCCOCC(=O)N[C@H](CC(=O)O)C(=O)N1CCC[C@H]1B(O)O | Dipeptidyl peptidase 4 (DPP4, Homo sapiens, UniProt P27487) | enzyme activity, inhibitor, fluorescence |  | Ki | 7.13 µM
